# Compounds with a hit are over-represented: about 2% of the library has one in this group of screens.
# S100A4 inh HTS: blocks human S100A4 binding to myosin IIA peptide. actives 0.14% (n = 360,000). S100A4/TAMRA-MyoIIA peptide fluorescence polarization. P26447. inhibition, % at 10.7 µM. AID 652163;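 active means mean inhibition of at least 70% across replicates, with every replicate also reaching that level; inconclusive means mean inhibition reaches 70% but some replicates fall short; inactive means mean inhibition below 70%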
#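 Material: S100A4 monomer protein | Medium: HEPES pH 7.2 with CaCl2, KCl, NaCl, DTT, Triton | Reagent: Labelled myosin peptide probe, 5 nM | Doses: One dose per compound | Times: 5 min incubation before reading | Benchmarks: Neutral control DMSO, positive control TFP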
# XiGFP reactiv: reactivates the inactive X chromosome in mouse fibroblasts. AID 743238. XiGFP mouse fibroblasts, % GFP-positive cells imaging, 3 d; cells co-treated with 5-aza-dC sensitizer; scaled so ellipticine positive control = 100%. actives 0.055% (n = 360,000). activation, % at 7.58 µM;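 active means mean normalized replicate activation at least 10% and every replicate at or above 10%; inconclusive means only one of the two criteria met; inactive means mean below 10% and not all replicates reach 10%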;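 further: 0% = median of on-plate neutral control wells and 100% = ellipticine 6 µM median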
#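 Material: XiGFP fibroblasts, SV40-immortalized. Buffer or medium: DMEM plus 5-aza-dC sensitizer. Compound: single concentration per compound, delivered by pin transfer. Times: 3 days compound exposure. Controls: ellipticine 6 µM.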
# DENV2 CPE: DENV2-induced cell death inhibition; AID 651640; DENV2-infected cells, cytopathic effect rescue, plate reader; actives 1.7% (n = 350,000); CPE inhibition, % at 9.99 µM; in the data active means CPE inhibition above about 20%, passing the limit was not always enough; inconclusive means no clear call, values can overlap the other calls; tested in BHK-21 cells;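 further: 0% = median of neutral control wells and 100% = median of positive control wells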
# E-selectin induc: induces E-selectin expression in human endothelial cells. HUVEC E-selectin immunofluorescence imaging; normalized: neutral wells 0, TNF-alpha wells 100. activation, % at 7.58 µM. actives 0.37% (n = 260,000). AID 686992;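 active means mean E-selectin-positive cell signal at least 10% of the positive control, reached in at least 60% of replicates, without over 20% cell loss; inconclusive means no rule given, readout overlaps actives, possibly toxicity-flagged; inactive means the rest, including those meeting only one limit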
#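 Assay system: HUVEC primary endothelial cells. Input: 3,000 HUVEC seeded per well. Doses: one compound dose added by pin transfer. Read-out basis: % PE-positive cells. Benchmarks: TNF-alpha high, DMSO low. Detection: immunofluorescence imaging. Buffer or medium: EGM-2, gelatin.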
# An asterisk follows results filed as active; ? = inconclusive; nt = no result given; + = active, no number.
SMILES,S100A4 inh HTS,XiGFP reactiv,DENV2 CPE,E-selectin induc
CNc1ccc2oc(C[C@H]3O[C@@]4(CC[C@H]3C)O[C@H]([C@H](C)C(=O)c3ccc[nH]3)[C@H](C)C[C@H]4C)nc2c1C(=O)O,3.0,-0.1,43.2*,0.8
C=CCn1c(O)c(C(C)=NCCCN(C)C)c(=O)[nH]c1=O,-7.3,0.1,0.7,49.9*
C[n+]1c2ccccc2nc2ccc(NCCO)cc21,192.4*,0.1,-0.1,nt
CCC[N+]12CCC(CC1)C(C(O)(c1ccccc1)c1ccccc1)C2 (stereo not drawn),0.2,0.2,-3.1,1.7
Cc1ccccc1C(=O)NCCN1CCC2(CC1)C(=O)NCN2c1ccccc1,-0.9,0.0,-1.3,0.0
C=CCN1CC[C@]23c4c5ccc(O)c4OC2C(O)C=CC3[C@H]1C5 (stereo partly drawn),2.9,nt,130.9*,nt
C=CCn1c(O)c(C(C)=NCCCn2ccnc2)c(=O)[nH]c1=O,-1.4,0.0,-4.3,?
O=C(NC1CCCCC1)N1Cc2cc(-c3cccc(F)c3)ccc2-n2nncc2C1,-0.2,nt,3.9,1.3
CC(C)(O)/C=C/C(=O)C(C)(O)C1C(O)CC2(C)C3CC=C4C(C=C(O)C(=O)C4(C)C)C3(C)C(=O)CC12C (stereo not drawn),8.8,0.1,1.2,-0.9
CNc1ccc2nc3ccccc3[n+](C)c2c1,+,0.0,1.6,0.1
CCCC[N+]12CCC(CC1)C(C(O)(c1ccccc1)c1ccccc1)C2 (stereo not drawn),-10.6,0.2,-4.9,53.4*
CN1C(=O)C(=Cc2cn(CC#N)c3ccccc23)C(=O)N(C)C1=O,0.3,-0.1,5.2,0.3
O=C(NCCN1CCC2(CC1)C(=O)NCN2c1ccccc1)c1ccccc1F,-0.2,0.1,30.8*,-0.1
CN1C(=O)C(=Cc2coc3ccccc3c2=O)C(=O)N(C)C1=O,-5.9,0.1,-2.3,36.3*
